Results on five molecules are retold here after ChEMBL document CHEMBL2424592, “Epothilone D and its 9-Methyl analogues: combinatorial syntheses, conformation, and biological activities” (Eur J Med Chem, 2013).

Bounds are passed on as bounds.

For assay [1], the system named is MCF7. Put plainly: Cytotoxicity against human MCF7 cells after 72 hrs. The class given is functional, cell-based. Conditions: MCF7, 72 h.
Assay [2] can be described thus: Cytotoxicity against human MCF7/ADR cells after 72 hrs. The class given is functional, cell-based. Conditions: NCI/ADR-RES.
The target of assay [3] is Tubulin (Homo sapiens) (UniProt P68371+Q9H4B7+P0DPH7+P68366+Q13509+Q71U36+P04350+Q3ZCM7+P07437+P68363+Q9BQE3+Q6PEY2+Q13885+Q9BVA1+Q9BUF5). In words: Inhibition of tubulin polymerization (unknown origin) at 5 uM. Format: protein-complex assay. Summed up: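 Tubulin came from fresh animal brain (species not given), homogenized in cold MES buffer and purified through repeated cold (4 °C) and warm 105,000 g centrifugation cycles, then diluted to 2 mg/mL in MES. Cold tubulin was mixed with ATPNa2 (40 mmol/L stock) and compound. Polymerization was followed as OD350 every 3 min at 37 °C for 30 min.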

The IC50 is the midpoint of a concentration-inhibition curve. A higher IC50 goes with a need for much substance. For `C/C1=C\C[C@@H](/C(C)=C/c2csc(C)n2)OC(=O)C[C@H](O)C(C)(C)C(=O)[C@H](C)[C@@H](O)[C@@H](C)[C@H](C)CC1`, the results for the IC50 in assay [1] and in assay [2] were 7.7 µM and 7.3 µM, respectively.

In the case of `C/C1=C\C[C@@H](/C(C)=C/c2csc(C)n2)OC(=O)C[C@H](O)C(C)(C)C(=O)[C@H](C)[C@@H](O)[C@@H](C)[C@@H](C)CC1`, the 50% inhibitory concentration (IC50) was 93.4 µM in assay [1] and greater than 100 µM in assay [2].

A word on the inhibition: it is the change of the read-out against control, counted positive when it falls. A higher inhibition goes with strong suppression. Turning to `C/C1=C/C[C@@H](/C(C)=C/c2csc(C)n2)OC(=O)C[C@H](O)C(C)(C)C(=O)[C@H](C)[C@@H](O)[C@@H](C)[C@H](C)CC1`, the IC50 is 0.99 µM in assay [1] and 0.51 µM in assay [2]. The same molecule came in with an inhibition in assay [3] of 15.7%.

For `C/C1=C/C[C@@H](/C(C)=C/c2csc(C)n2)OC(=O)C[C@H](O)C(C)(C)C(=O)[C@H](C)[C@@H](O)[C@@H](C)CCC1` [EPOTHILONE D], the IC50 in assay [1] was found to be 0.014 µM; in assay [2], 0.01 µM. Moreover, the inhibition in assay [3] amounted to 43.3%.

Turning to `C/C1=C/C[C@@H](/C(C)=C/c2csc(C)n2)OC(=O)C[C@H](O)C(C)(C)C(=O)[C@H](C)[C@@H](O)[C@@H](C)[C@@H](C)CC1`, the IC50 in assay [1] was 35.4 µM. This molecule also returned an inhibition in assay [3] of 8.5%.
